In ChEMBL document CHEMBL5058577, “EUbOPEN Chemogenomics Library 2 (Multiplex)” (2022):

Test system: U2OS
Experiment: Multiplex assay against U2OS
Format: toxicity, cell-based
Details: human
How it was run: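 Values for tubulin, mitochondrial-mass and membrane-permeability phenotypes are per cents of cells with healthy nuclei. These cells were identified by CellPathfinder machine-learning gating of live cells that had been stained at seeding with Hoechst33342, BioTracker Green Microtubule Cytoskeleton Dye, MitoTracker Red and Annexin V Alexa Fluor 680 and imaged on a CQ1 microscope at 37°C and 5% CO2 after compound addition. The gating first set Hoechst high-intensity objects apart from normal cells, then split normal cells into healthy, pyknosed or fragmented nuclei, and pyknosed cells into mitotic or apoptotic.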

[1] = 12 h, 1 µM, compound concentration 1 uM, replicate 1
[2] = 12 h, 1 µM, compound concentration 1 uM, replicate 2
[3] = 12 h, 10 µM, compound concentration 10 uM, replicate 1
[4] = 12 h, 10 µM, compound concentration 10 uM, replicate 2
[5] = 24 h, 1 µM, compound concentration 1 uM, replicate 1
[6] = 24 h, 1 µM, compound concentration 1 uM, replicate 2
[7] = 24 h, 10 µM, compound concentration 10 uM, replicate 1
[8] = 24 h, 10 µM, compound concentration 10 uM, replicate 2
[9] = 48 h, 1 µM, compound concentration 1 uM, replicate 1
[10] = 48 h, 1 µM, compound concentration 1 uM, replicate 2
[11] = 48 h, 10 µM, compound concentration 10 uM, replicate 1
[12] = 48 h, 10 µM, compound concentration 10 uM, replicate 2

Oc1c(CN2CCN(c3ccccn3)CC2)cc(Cl)c2cccnc12
Population Apoptotic (%) [1]: 95% | Population Fragmented Nuclei (%) [1]: 24% | Population Healthy Nuclei (%) [1]: 64% | Population Hoechst High Intensity Objects (%) [1]: 1% | Population Membrane Permeable-Phenotype (%) [1]: 3% | Population Mitochondria Different-Phenotype (%) [1]: 1% | Population Mitotic Cells (%) [1]: 4% | Population Normal (%) [1]: 98% | Population Pyknosed Nuclei (%) [1]: 10% | Population Tubulin-Different-Phenotype (%) [1]: 2% | Total Cell Count [1]: 237 | Population Apoptotic (%) [2]: 100% | Population Fragmented Nuclei (%) [2]: 16% | Population Healthy Nuclei (%) [2]: 78% | Population Membrane Permeable-Phenotype (%) [2]: 13% | Population Mitochondria Different-Phenotype (%) [2]: 4% | Population Mitotic Cells (%) [2]: 0% | Population Pyknosed Nuclei (%) [2]: 5% | Population Tubulin-Different-Phenotype (%) [2]: 8% | Total Cell Count [2]: 93 | Population Apoptotic (%) [3]: 84% | Population Fragmented Nuclei (%) [3]: 31% | Population Healthy Nuclei (%) [3]: 56% | Population Hoechst High Intensity Objects (%) [3]: 2% | Population Membrane Permeable-Phenotype (%) [3]: 12% | Population Mitochondria Different-Phenotype (%) [3]: 28% | Population Mitotic Cells (%) [3]: 15% | Population Normal (%) [3]: 97% | Population Pyknosed Nuclei (%) [3]: 11% | Population Tubulin-Different-Phenotype (%) [3]: 8% | Total Cell Count [3]: 229 | Population Apoptotic (%) [4]: 87% | Population Fragmented Nuclei (%) [4]: 18% | Population Healthy Nuclei (%) [4]: 68% | Population Hoechst High Intensity Objects (%) [4]: 1% | Population Membrane Permeable-Phenotype (%) [4]: 6% | Population Mitochondria Different-Phenotype (%) [4]: 35% | Population Mitotic Cells (%) [4]: 12% | Population Normal (%) [4]: 98% | Population Pyknosed Nuclei (%) [4]: 13% | Population Tubulin-Different-Phenotype (%) [4]: 11% | Total Cell Count [4]: 118 | Population Apoptotic (%) [5]: 88% | Population Fragmented Nuclei (%) [5]: 29% | Population Healthy Nuclei (%) [5]: 64% | Population Hoechst High Intensity Objects (%) [5]: 1% | Population Membrane Permeable-Phenotype (%) [5]: 3% | Population Mitochondria Different-Phenotype (%) [5]: 2% | Population Mitotic Cells (%) [5]: 11% | Population Normal (%) [5]: 98% | Population Pyknosed Nuclei (%) [5]: 6% | Population Tubulin-Different-Phenotype (%) [5]: 2% | Total Cell Count [5]: 270 | Population Apoptotic (%) [6]: 100% | Population Fragmented Nuclei (%) [6]: 7% | Population Healthy Nuclei (%) [6]: 87% | Population Membrane Permeable-Phenotype (%) [6]: 9% | Population Mitochondria Different-Phenotype (%) [6]: 3% | Population Mitotic Cells (%) [6]: 0% | Population Pyknosed Nuclei (%) [6]: 5% | Population Tubulin-Different-Phenotype (%) [6]: 7% | Total Cell Count [6]: 97 | Population Apoptotic (%) [7]: 90% | Population Fragmented Nuclei (%) [7]: 27% | Population Healthy Nuclei (%) [7]: 63% | Population Hoechst High Intensity Objects (%) [7]: 4% | Population Membrane Permeable-Phenotype (%) [7]: 10% | Population Mitochondria Different-Phenotype (%) [7]: 14% | Population Mitotic Cells (%) [7]: 9% | Population Normal (%) [7]: 95% | Population Pyknosed Nuclei (%) [7]: 9% | Population Tubulin-Different-Phenotype (%) [7]: 7% | Total Cell Count [7]: 238 | Population Apoptotic (%) [8]: 100% | Population Fragmented Nuclei (%) [8]: 29% | Population Healthy Nuclei (%) [8]: 58% | Population Hoechst High Intensity Objects (%) [8]: 3% | Population Membrane Permeable-Phenotype (%) [8]: 9% | Population Mitochondria Different-Phenotype (%) [8]: 40% | Population Mitotic Cells (%) [8]: 0% | Population Normal (%) [8]: 96% | Population Pyknosed Nuclei (%) [8]: 12% | Population Tubulin-Different-Phenotype (%) [8]: 6% | Total Cell Count [8]: 127 | Population Apoptotic (%) [9]: 94% | Population Fragmented Nuclei (%) [9]: 25% | Population Healthy Nuclei (%) [9]: 67% | Population Hoechst High Intensity Objects (%) [9]: 3% | Population Membrane Permeable-Phenotype (%) [9]: 6% | Population Mitochondria Different-Phenotype (%) [9]: 3% | Population Mitotic Cells (%) [9]: 5% | Population Normal (%) [9]: 96% | Population Pyknosed Nuclei (%) [9]: 7% | Population Tubulin-Different-Phenotype (%) [9]: 3% | Total Cell Count [9]: 276 | Population Apoptotic (%) [10]: 87% | Population Fragmented Nuclei (%) [10]: 14% | Population Healthy Nuclei (%) [10]: 77% | Population Hoechst High Intensity Objects (%) [10]: 1% | Population Membrane Permeable-Phenotype (%) [10]: 7% | Population Mitochondria Different-Phenotype (%) [10]: 1% | Population Mitotic Cells (%) [10]: 12% | Population Normal (%) [10]: 98% | Population Tubulin-Different-Phenotype (%) [10]: 5% | Total Cell Count [10]: 111 | Population Apoptotic (%) [11]: 96% | Population Fragmented Nuclei (%) [11]: 32% | Population Healthy Nuclei (%) [11]: 57% | Population Hoechst High Intensity Objects (%) [11]: 2% | Population Membrane Permeable-Phenotype (%) [11]: 11% | Population Mitochondria Different-Phenotype (%) [11]: 19% | Population Mitotic Cells (%) [11]: 3% | Population Normal (%) [11]: 97% | Population Pyknosed Nuclei (%) [11]: 10% | Population Tubulin-Different-Phenotype (%) [11]: 7% | Total Cell Count [11]: 275 | Population Apoptotic (%) [12]: 100% | Population Fragmented Nuclei (%) [12]: 38% | Population Healthy Nuclei (%) [12]: 42% | Population Hoechst High Intensity Objects (%) [12]: 4% | Population Membrane Permeable-Phenotype (%) [12]: 12% | Population Mitochondria Different-Phenotype (%) [12]: 41% | Population Mitotic Cells (%) [12]: 0% | Population Normal (%) [12]: 95% | Population Pyknosed Nuclei (%) [12]: 19% | Population Tubulin-Different-Phenotype (%) [12]: 8% | Total Cell Count [12]: 144
